Reference: ChEMBL document CHEMBL3580660, “Synthesis and Biological Evaluation of Novel Olean-28,13β-lactams as Potential Antiprostate Cancer Agents” (J Med Chem, 2015)
Calls of active or inactive are those of the source. The rule behind the calls is not given here.

Assays:
DU-145 [1] = assay: Antiproliferative activity against human DU145 cells after 72 hrs by CCK8 assay; type: functional, cell-based; conditions: DU-145, 72 h
Summary of the method: (§1)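 CCK-8 assay: DU-145, H460, Bxpc-3, BEL-7404 and nontumor WPMY-1 cells seeded at 5 × 10^3 cells/well in 10% FCS DMEM overnight, then exposed in triplicate to 0.041−10 μM for 72 h. CCK-8 added for final 30 min, absorbance 450 nm; inhibition relative to medium-only controls after background subtraction; IC50 as concentration giving 50% inhibition.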

[2] = Antiproliferative activity against human Bel7404 cells after 72 hrs by CCK8 assay; type: functional, cell-based; conditions: BEL-7404, 72 h; summary of the method: as §1
[3] = Antiproliferative activity against human BxPC3 cells after 72 hrs by CCK8 assay; type: functional, cell-based; conditions: BXPC-3, 72 h; summary of the method: as §1
[4] = Antiproliferative activity against human WPMY-1 cells after 72 hrs by CCK8 assay; type: functional, cell-based; conditions: WPMY-1, 72 h; summary of the method: as §1
[5] = Antiproliferative activity against human H460 cells after 72 hrs by CCK8 assay; type: functional, cell-based; conditions: NCI-H460, 72 h; summary of the method: as §1
DU-145 [6] = assay: Antiproliferative activity against human DU145 cells at 2 uM after 72 hrs by CCK8 assay; type: functional
Summary of the method: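 DU-145 screening at single concentration 2 μM for 72 h, proliferation by CCK-8 (cells 5 × 10^3/well in 10% FCS DMEM). Percent inhibition vs untreated, background-corrected; mean ± SD from three independent experiments.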

Compound `CC1(C)CC[C@]23CC[C@@]4(C)[C@]5(C)CC[C@H]6C(C)(C)C(=O)C(C#N)=C[C@]6(C)C5=CC(=O)[C@@]4([C@@H]2C1)N(C(C)(C)C)C3=O` has an IC50 (DU-145 [1]) of 960 nM, an IC50 [2] of 1140 nM and an IC50 [3] of 660 nM. The IC50 [4] was 9600 nM, the IC50 [5] was 430 nM and the inhibition (DU-145 [6]) was “Active”.

In the case of `CC1(C)CC[C@]23CC[C@@]4(C)[C@]5(C)CC[C@H]6C(C)(C)C(=O)C(C#N)=C[C@]6(C)C5=CC(=O)[C@@]4([C@@H]2C1)N(CCO)C3=O`, the inhibition (DU-145 [6]) is reported as “Active”.

With `CC1(C)CC[C@]23CC[C@@]4(C)[C@]5(C)CC[C@H]6C(C)(C)C(=O)C(C#N)=C[C@]6(C)C5=CC(=O)[C@@]4([C@@H]2C1)N(CCc1ccccc1)C3=O` the inhibition (DU-145 [6]) was “Active”.

With `CCCCN1C(=O)[C@]23CCC(C)(C)C[C@H]2[C@]12C(=O)C=C1[C@@]4(C)C=C(C#N)C(=O)C(C)(C)[C@@H]4CC[C@@]1(C)[C@]2(C)CC3` the inhibition (DU-145 [6]) was “Active”.

In the case of `CCN1C(=O)[C@]23CCC(C)(C)C[C@H]2[C@]12C(=O)C=C1[C@@]4(C)C=C(C#N)C(=O)C(C)(C)[C@@H]4CC[C@@]1(C)[C@]2(C)CC3`, the inhibition (DU-145 [6]) is reported as “Active”.

For `CCCCCCN1C(=O)[C@]23CCC(C)(C)C[C@H]2[C@]12C(=O)C=C1[C@@]4(C)C=C(C#N)C(=O)C(C)(C)[C@@H]4CC[C@@]1(C)[C@]2(C)CC3`, the inhibition (DU-145 [6]) was “Active”.

For `CC1(C)CC[C@]2(C(=O)NC3CCCCC3)CC[C@]3(C)[C@H](C(=O)C=C4[C@@]5(C)C=C(C#N)C(=O)C(C)(C)[C@@H]5CC[C@]43C)[C@@H]2C1`, the inhibition at 2 µM (DU-145 [6]; DU-145, 72 h) was 53%.

In the case of `CN1C(=O)[C@]23CCC(C)(C)C[C@H]2[C@]12C(=O)C=C1[C@@]4(C)C=C(C#N)C(=O)C(C)(C)[C@@H]4CC[C@@]1(C)[C@]2(C)CC3`, the inhibition (DU-145 [6]) is reported as “Active”.

For `CCCN1C(=O)[C@]23CCC(C)(C)C[C@H]2[C@]12C(=O)C=C1[C@@]4(C)C=C(C#N)C(=O)C(C)(C)[C@@H]4CC[C@@]1(C)[C@]2(C)CC3`, the inhibition (DU-145 [6]) was “Active”.

Compound `CC1(C)CC[C@]2(C(=O)n3ccnc3)CC[C@]3(C)[C@H](C(=O)C=C4[C@@]5(C)C=C(C#N)C(=O)C(C)(C)[C@@H]5CC[C@]43C)[C@@H]2C1` has an IC50 (DU-145 [1]) of 690 nM, an IC50 [2] of 990 nM and an IC50 [3] of 1500 nM. It also gave an IC50 [4] of 2090 nM and an IC50 [5] of 420 nM.
